Laboratory results from ChEMBL document CHEMBL5661970 (Cancer Res, 2006).
Calls of active or inactive are those of the source. The calls are words filed in the database; no cut-off is given here.

Experiments:
[1] = Cmax in F344/N JcL-rnu athymic rat at 0.04 mg/kg, po measured upto 72 hrs by HPLC-MS/MS analysis; type: ADME, organism-based; settings: in vivo
Method in brief: (§1)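 Female F344/N JcL-rnu rats, four per group, single p.o. dose suspended in 0.5% methyl cellulose. Tail-vein blood sampled at set times to 72 h. Serum spiked with internal standard, deproteinated with acetonitrile, analysed by HPLC-MS/MS. Parameters derived by noncompartmental analysis.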

OVCAR-3 = experiment: Antitumor activity against human OVCAR-3 cells xenografted in gamma-irradiation induced RH-rnu/rnu athymic rat assessed as tumor growth inhibition at 1.0 mg/kg, po administered once daily for 2 weeks and measured on day 14 relative to control; type: functional; settings: OVCAR-3, light or radiation study, 336 h, read-out: TGI
Method in brief: (§2)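 Rats were γ-irradiated with 7 Gy whole body, and 24 h later received s.c. tumor cells. Fragments (20-30 mg) from ~1,500 mm3 tumors were then implanted s.c. into irradiated athymic rats. Oral dosing at 0.2 or 1 mg/kg or vehicle ran once daily for 2 weeks from day 0. Tumors were measured with calipers twice weekly (length×width²×0.5). TGI% was taken versus vehicle on day 14 (BxPC-3: day 13), with an unpaired t test on RTV.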

[2] = Half life in F344/N JcL-rnu athymic rat at 0.2 mg/kg, po measured upto 72 hrs by HPLC-MS/MS analysis; type: ADME, organism-based; settings: in vivo; method in brief: as §1
[3] = Apparent oral clearance in F344/N JcL-rnu athymic rat at 5 mg/kg, po measured upto 72 hrs by HPLC-MS/MS analysis; type: ADME, organism-based; settings: in vivo; method in brief: as §1
DU-145 = experiment: Antitumor activity against human DU-145 cells xenografted in gamma-irradiation induced RH-rnu/rnu athymic rat assessed as tumor growth inhibition at 1.0 mg/kg, po administered once daily for 2 weeks and measured on day 14 relative to control; type: functional; settings: DU-145, light or radiation study, 336 h, read-out: TGI; method in brief: as §2
Calu-6 [4] = experiment: Antitumor activity against human Calu-6 cells xenografted in RH-rnu/rnu athymic rat assessed as decreased microvessel density at 1 mg/kg, po administered for 14 days by immunofluorescence staining analysis relative to control; type: functional; parameters: scale not given: the % may be the effect or the level left; settings: time 14 day
Calu-6 [5] = experiment: Antitumor activity against human Calu-6 cells xenografted in gamma-irradiation induced RH-rnu/rnu athymic rat assessed as tumor growth inhibition at 0.2 mg/kg, po administered once daily for 2 weeks and measured on day 14 relative to control; type: functional; settings: Calu-6, light or radiation study, 336 h, read-out: TGI; method in brief: as §2
A549 [6] = experiment: Antitumor activity against human A549 cells xenografted in F344/N Jcl-rnu athymic rat assessed as increase in percentage of necrotic areas in tumor by H and E staining based assay
[7] = Cmax in F344/N JcL-rnu athymic rat at 0.2 mg/kg, po measured upto 72 hrs by HPLC-MS/MS analysis; type: ADME, organism-based; settings: in vivo; method in brief: as §1
Calu-6 [8] = experiment: Antitumor activity against human Calu-6 cells xenografted in RH-rnu/rnu athymic rat assessed as larger enclosed median lumen area by the halos in tumor by measuring vessel diameter at 0.2 mg/kg, po administered for 14 days by H33342 dye based fluorescence microscopic analysis; type: functional; settings: time 14 day
Method in brief: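 Calu-6 tumor-bearing athymic rats, three per group, received oral drug at 0.2 or 1 mg/kg or vehicle on days 0-13. They were killed 1 min after i.v. H33342 at 20 mg/kg on day 13. 10 µm cryosections were cut from five tumor levels at least 200 µm apart and examined under UV epifluorescence. The major axis of fluorescent halos around vessels was measured by image analysis, with a Mann-Whitney test.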

BXPC-3 = experiment: Antitumor activity against human BXPC-3 cells xenografted in gamma-irradiation induced RH-rnu/rnu athymic rat assessed as tumor growth inhibition at 0.2 mg/kg, po administered once daily for 2 weeks and measured on day 13 relative to control; type: functional; settings: BXPC-3, light or radiation study, 336 h, read-out: TGI; method in brief: as §2
A549 [9] = experiment: Antitumor activity against human A549 cells xenografted in F344/N Jcl-rnu athymic rat assessed as reduction in number of CD31-positive cells in viable regions of tumor at 0.2 mg/kg, po administered once daily for 7 days by immunofluorescence staining analysis relative to control; settings: time 7 day
PC-3 = experiment: Antitumor activity against human PC-3 cells xenografted in gamma-irradiation induced RH-rnu/rnu athymic rat assessed as tumor growth inhibition at 0.2 mg/kg, po administered once daily for 2 weeks and measured on day 14 relative to control; type: functional; settings: PC-3, light or radiation study, 336 h, read-out: TGI
A549 [10] = experiment: Antitumor activity against human A549 cells xenografted in F344/N Jcl-rnu athymic rat assessed as tumor regression at 0.2 mg/kg, po relative to control
[11] = Minimum concentration at steady state in F344/N JcL-rnu athymic rat at 0.2 mg/kg/day, po measured upto 72 hrs by HPLC-MS/MS analysis; type: ADME, organism-based; settings: in vivo
Method in brief: (§3)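 Steady-state serum levels for repeated oral 0.2 mg/kg daily dosing were simulated from single-dose serum data (female F344/N JcL-rnu rats, four per group, tail-vein sampling to 72 h, HPLC-MS/MS, noncompartmental analysis), not measured directly.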

LS174T = experiment: Antitumor activity against human LS174T cells xenografted in gamma-irradiation induced RH-rnu/rnu athymic rat assessed as tumor growth inhibition at 0.2 mg/kg, po administered once daily for 2 weeks and measured on day 14 relative to control; type: functional; settings: light or radiation study, 336 h, read-out: TGI; method in brief: as §2
Insulin receptor = Insulin receptor (Homo sapiens, UniProt P06213); experiment: Inhibition of insulin-R (unknown origin) in presence of ATP
Insulin receptor, sequence (P06213 28-758 limits assumed): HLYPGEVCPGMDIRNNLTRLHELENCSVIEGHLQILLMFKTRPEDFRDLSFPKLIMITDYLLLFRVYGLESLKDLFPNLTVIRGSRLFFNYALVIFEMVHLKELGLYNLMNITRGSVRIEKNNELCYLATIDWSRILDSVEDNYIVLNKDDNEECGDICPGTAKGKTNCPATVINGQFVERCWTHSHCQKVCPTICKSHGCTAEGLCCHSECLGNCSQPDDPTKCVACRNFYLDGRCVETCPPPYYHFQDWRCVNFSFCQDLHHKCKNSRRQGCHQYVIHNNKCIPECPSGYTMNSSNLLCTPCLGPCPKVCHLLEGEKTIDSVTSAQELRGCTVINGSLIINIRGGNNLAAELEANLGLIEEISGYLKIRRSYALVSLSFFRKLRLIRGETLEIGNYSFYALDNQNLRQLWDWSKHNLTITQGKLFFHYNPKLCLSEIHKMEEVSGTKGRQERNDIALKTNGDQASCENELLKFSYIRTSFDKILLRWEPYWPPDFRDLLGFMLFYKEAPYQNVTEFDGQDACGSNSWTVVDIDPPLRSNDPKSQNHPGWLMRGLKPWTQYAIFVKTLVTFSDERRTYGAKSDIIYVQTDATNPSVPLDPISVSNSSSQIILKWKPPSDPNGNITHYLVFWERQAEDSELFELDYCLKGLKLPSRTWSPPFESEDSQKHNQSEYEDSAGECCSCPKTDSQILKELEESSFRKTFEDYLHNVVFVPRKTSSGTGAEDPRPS
Insulin receptor, sequence (P06213 763-1382 limits assumed): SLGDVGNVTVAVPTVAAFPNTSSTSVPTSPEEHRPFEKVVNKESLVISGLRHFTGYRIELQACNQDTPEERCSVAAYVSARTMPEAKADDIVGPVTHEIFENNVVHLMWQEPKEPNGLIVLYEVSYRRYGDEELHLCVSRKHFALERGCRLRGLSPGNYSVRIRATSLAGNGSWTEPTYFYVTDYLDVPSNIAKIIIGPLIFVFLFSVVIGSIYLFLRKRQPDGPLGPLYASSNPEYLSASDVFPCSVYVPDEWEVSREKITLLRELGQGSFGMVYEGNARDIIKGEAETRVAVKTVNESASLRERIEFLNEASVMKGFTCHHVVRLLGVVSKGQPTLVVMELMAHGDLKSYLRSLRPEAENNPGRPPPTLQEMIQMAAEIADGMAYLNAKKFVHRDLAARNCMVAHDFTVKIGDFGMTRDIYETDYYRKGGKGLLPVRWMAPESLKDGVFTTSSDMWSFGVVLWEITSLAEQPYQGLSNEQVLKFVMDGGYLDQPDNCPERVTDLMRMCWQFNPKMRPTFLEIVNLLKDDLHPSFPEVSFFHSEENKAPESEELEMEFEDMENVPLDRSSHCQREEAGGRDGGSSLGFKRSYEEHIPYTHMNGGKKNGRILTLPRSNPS
Method in brief: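 Cell-free kinase assay using recombinant tyrosine kinases with 1 μmol/L ATP, run in quadruplicate. IC50 values determined.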

[12] = Average concentration at steady state in F344/N JcL-rnu athymic rat at 0.2 mg/kg/day, po measured upto 72 hrs by HPLC-MS/MS analysis; type: ADME, organism-based; settings: in vivo; method in brief: as §3
[13] = Antitumor activity against human CGL-9 cells xenografted in gamma-irradiation induced RH-rnu/rnu athymic rat assessed as tumor growth inhibition at 1.0 mg/kg, po administered once daily for 2 weeks and measured on day 14 relative to control; type: functional; settings: CGL-9, light or radiation study, 336 h, read-out: TGI
Method in brief: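 Human tumor cells inoculated s.c. in right flank of athymic rats 24 h after whole-body γ-irradiation (7 Gy, Co60); established ~1,500 mm3 tumors excised and 20-30 mg fragments implanted s.c. in irradiated rats. Oral dosing in 0.5% methyl cellulose vehicle from randomization (day 0). Tumor volume measured twice weekly by calipers, (length × width²) × 0.5; TGI% versus vehicle on day 14.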

NCI-H460 [14] = experiment: Antitumor activity against human NCI-H460 cells xenografted in gamma-irradiation induced RH-rnu/rnu athymic rat assessed as tumor growth inhibition at 1.0 mg/kg, po administered once daily for 2 weeks and measured on day 14 relative to control; type: functional; settings: NCI-H460, light or radiation study, 336 h, read-out: TGI; method in brief: as §2
NCI-H460 [15] = experiment: Antitumor activity against human NCI-H460 cells xenografted in gamma-irradiation induced RH-rnu/rnu athymic rat assessed as tumor growth inhibition at 0.2 mg/kg, po administered once daily for 2 weeks and measured on day 14 relative to control; type: functional; settings: NCI-H460, light or radiation study, 336 h, read-out: TGI; method in brief: as §2

COc1cc2nccc(Oc3ccc(NC(=O)Nc4cc(C)on4)c(Cl)c3)c2cc1OC [TIVOZANIB]
Cmax [1]: 21.6 ng/mL
inhibition in vivo at 1 mg/kg (OVCAR-3): 98.5%
half-life [2]: 7.78 h
CL/F [3]: 1.88 mL/min/kg
inhibition in vivo at 1 mg/kg (DU-145): > 100%
Activity (Calu-6 [4]): 71.2%
inhibition in vivo at 0.2 mg/kg (Calu-6 [5]): 44.1%
Activity (A549 [6]): Active
Cmax [7]: 108 ng/mL
Activity (Calu-6 [8]): 57.9 um
inhibition in vivo at 0.2 mg/kg (BXPC-3): 60.7%
Activity (A549 [9]): 20.7%
inhibition in vivo at 0.2 mg/kg (PC-3): 73.6%
tumor regression % at 0.2 mg/kg (A549 [10]): 2%
Cminss [11]: 22.2 ng/mL
inhibition in vivo at 0.2 mg/kg (LS174T): 85.7%
IC50 (Insulin receptor): > 1000 nM
Cave,ss [12]: 69.5 ng/mL
inhibition in vivo at 1 mg/kg [13]: 96.2%
inhibition in vivo at 1 mg/kg (NCI-H460 [14]): 85.9%
inhibition in vivo at 0.2 mg/kg (NCI-H460 [15]): 68.8%
